{"data": "Results pooled from the literature", "cell line": "MDA-MB-231", "observed": "cell growth or viability", "note": "Lines come from different studies, so protocols differ."}
{"Compound": "CCC1(c2ccc(N)cc2)CCC(=O)NC1=O (stereo not drawn)", "test": "CCK-8", "setting": "48 h", "IC50": "> 50 µM"}
{"Compound": "CO[C@]1([C@@H]2CSC(=O)N2C)C[C@H]2C[C@@H](CC[C@H](C)/C=C\\C=C\\CC/C(C)=C\\C(=O)O2)O1", "test": "MTT", "setting": "72 h", "IC50": "19.9 µM"}
{"Compound": "CC(C)=CCc1c(O)cc2oc3cc(O)c(O)c(CC=C(C)C)c3c(=O)c2c1O", "setting": "48 h", "IC50": "16.4 µM"}
{"Compound": "COc1ccc2c(c1)[nH]c1c(C)nccc12", "test": "MTT", "setting": "72 h", "IC50": "16.7 µM"}
{"Compound": "N.N.[Cl][Pt][Cl]", "setting": "48 h", "IC50": "27.5 µM"}
{"Compound": "Cn1c(CCCC(=O)O)nc2cc(N(CCCl)CCCl)ccc21", "test": "MTT", "IC50": "13.3 µM"}
{"Compound": "CO[C@]1([C@@H]2CSC(=O)N2C(=O)c2ccccc2)C[C@H]2C[C@@H](CC[C@H](C)/C=C\\C=C\\CC/C(C)=C\\C(=O)O2)O1", "test": "MTT", "setting": "72 h", "IC50": "4.48 µM"}
{"Compound": "Nc1cc(I)c(I)cc1N", "setting": "72 h", "IC50": "65 µM"}
{"Compound": "COC(C(=O)N1C(=O)SCC1C1(OC)CC2CC(CCC(C)C=CC=CCCC(C)=CC(=O)O2)O1)c1ccccc1 (stereo not drawn)", "test": "MTT", "setting": "72 h", "IC50": "26.2 µM"}
{"Compound": "N.N.O=C([O-])C1(C(=O)[O-])CCC1.[Pt+2]", "test": "MTT", "setting": "96 h", "IC50": "33 µM"}
{"Compound": "CO[C@]1([C@@H]2CSC(=O)N2Cc2ccccc2)C[C@H]2C[C@@H](CC[C@H](C)/C=C\\C=C\\CC/C(C)=C\\C(=O)O2)O1", "test": "MTT", "setting": "72 h", "IC50": "6.82 µM"}
{"Compound": "N[C@@H](Cc1ccc(N(CCCl)CCCl)cc1)C(=O)O", "test": "CCK-8", "setting": "48 h", "IC50": "> 50 µM"}
